Test results: ChEMBL document CHEMBL3867441, “Boesenberols, Pimarane Diterpenes with TRAIL-Resistance-Overcoming Activity from Boesenbergia pandurata” (J Nat Prod, 2016)
Calls of active or inactive are those of the source. The calls are words filed in the database; no cut-off is given here.

What was measured:
[1] = Downregulation of GSK-3beta protein expression in human AGS cells measured after 24 hrs by Western blot analysis; type: functional, cell-based
How it was run: (§1)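 Western blot in AGS cells. Cells are seeded for 24 h and treated with compound at the indicated concentrations for 24 h. Lysis is in Tris·HCl (20 mM, pH 7.4), NaCl 150 mM, 0.5% Triton X-100, 0.5% deoxycholate, EDTA 10 mM, orthovanadate 1 mM, NaF 0.1 mM and protease inhibitors. Proteins are run on 12.5% SDS-PAGE and transferred to PVDF, blocked in 5% milk/TBST, probed with primary and then HRP secondary antibodies, and detected by ECL. β-Actin is the internal control.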

[2] = Upregulation of p53 protein expression in human AGS cells measured after 24 hrs by Western blot analysis; type: functional, cell-based; how it was run: as §1
[3] = Upregulation of cleaved caspase3 expression in human AGS cells at 8 to 24 uM measured after 24 hrs by Western blot analysis; type: functional, cell-based; how it was run: as §1
[4] = Upregulation of cleaved caspase9 expression in human AGS cells at 8 to 24 uM measured after 24 hrs by Western blot analysis; type: functional, cell-based; how it was run: as §1
[5] = Cytotoxicity against HEK293 cells assessed as reduction in cell viability up to 30 uM measured after 24 hrs in presence of TRIAL by FMCA method; type: toxicity, cell-based; conditions: human, hek293, 24 h
How it was run: (§2)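 FMCA viability assay in TRAIL-resistant AGS cells or HEK293 cells (HEK293 in DMEM, 10% FBS, 1% penicillin-streptomycin). Cells are seeded at 6 × 10^3 per well, left 24 h at 37 °C in 5% CO2, then exposed to test sample at several doses with or without TRAIL (100 ng/mL) for 24 h. Cells are PBS-washed and given […] (10 μg/mL) in PBS for 1 h at 37 °C. Fluorescence is read at ex 485/em 538 nm. Means ± SD, n = 4; luteolin is the positive control and DMSO the negative control.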

[6] = tested on: AGS; test: Potentiation of TRAIL-induced cytotoxicity in human AGS cells assessed as reduction in cell viability at 5 to 25 uM measured after 24 hrs by FMCA method; type: functional, cell-based; how it was run: as §2
[7] = Upregulation of Bax protein expression in human AGS cells at 8 to 24 uM measured after 24 hrs by Western blot analysis; type: functional, cell-based; how it was run: as §1
[8] = Upregulation of DR4 protein expression in human AGS cells measured after 24 hrs by Western blot analysis; type: functional, cell-based; how it was run: as §1
[9] = tested on: AGS; test: Potentiation of TRAIL-induced apoptosis in human AGS cells assessed as increase in cleaved caspase8 level at 16 uM measured after 24 hrs by Western blot analysis; type: functional
How it was run: (§3)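 Western blot in AGS cells for cleaved caspases-3, -8 and -9. Cells are seeded for 24 h, then given compound at 16 μM, TRAIL (100 ng/mL), or both together for 24 h. Lysates are made in the Tris/Triton/deoxycholate lysis buffer with protease inhibitors and run on 12.5% SDS-PAGE. Proteins are transferred to PVDF, immunodetected with HRP secondary antibodies and read by ECL chemiluminescence.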

[10] = tested on: AGS; test: Induction of apoptosis in human AGS cells assessed as cleaved caspase8 level at 16 uM measured after 24 hrs by Western blot analysis relative to control; type: functional; how it was run: as §3
[11] = Upregulation of cleaved caspase-8 expression in human AGS cells at 8 to 24 uM measured after 24 hrs by Western blot analysis; type: functional, cell-based; how it was run: as §1
[12] = Downregulation of c-FLIP expression in human AGS cells at 8 to 24 uM measured after 24 hrs by Western blot analysis; type: functional, cell-based; how it was run: as §1
[13] = Upregulation of Fas protein expression in human AGS cells measured after 24 hrs by Western blot analysis; type: functional, cell-based; how it was run: as §1
[14] = Upregulation of CHOP expression in human AGS cells measured after 24 hrs by Western blot analysis; type: functional, cell-based; how it was run: as §1
[15] = tested on: AGS; test: Induction of apoptosis in human AGS cells assessed as cleaved caspase9 level at 16 uM measured after 24 hrs by Western blot analysis relative to control; type: functional; how it was run: as §3
[16] = tested on: AGS; test: Induction of apoptosis in human AGS cells assessed as cleaved caspase3 level at 16 uM measured after 24 hrs by Western blot analysis relative to control; type: functional; how it was run: as §3
[17] = Upregulation of DR5 protein expression in human AGS cells measured after 24 hrs by Western blot analysis; type: functional, cell-based; how it was run: as §1
[18] = tested on: AGS; test: Potentiation of TRAIL-induced apoptosis in human AGS cells assessed as increase in cleaved caspase3 level at 16 uM measured after 24 hrs by Western blot analysis; type: functional; how it was run: as §3
[19] = tested on: AGS; test: Potentiation of TRAIL-induced apoptosis in human AGS cells assessed as increase in cleaved caspase9 level at 16 uM measured after 24 hrs by Western blot analysis; type: functional; how it was run: as §3
[20] = Downregulation of Bcl2 protein expression in human AGS cells measured after 24 hrs by Western blot analysis; type: functional, cell-based; how it was run: as §1
[21] = tested on: AGS; test: Potentiation of TRAIL-induced cytotoxicity against human AGS cells assessed as reduction in cell viability at 10 to 40 uM measured after 24 hrs by FMCA method; type: functional, cell-based; how it was run: as §2
[22] = tested on: AGS; test: Potentiation of TRAIL-induced cytotoxicity against human AGS cells assessed as reduction in cell viability at 20 to 60 uM measured after 24 hrs by FMCA method; type: functional, cell-based; how it was run: as §2
[23] = tested on: AGS; test: Potentiation of TRAIL-induced cytotoxicity against human AGS cells assessed as reduction in cell viability at 20 to 80 uM measured after 24 hrs by FMCA method; type: functional, cell-based; how it was run: as §2
[24] = tested on: AGS; test: Potentiation of TRAIL-induced cytotoxicity against human AGS cells assessed as reduction in cell viability at 10 to 30 uM measured after 24 hrs by FMCA method; type: functional, cell-based; how it was run: as §2
[25] = tested on: AGS; test: Potentiation of TRAIL-induced cytotoxicity against human AGS cells assessed as reduction in cell viability at 5 to 30 uM measured after 24 hrs by FMCA method; type: functional, cell-based; how it was run: as §2
[26] = tested on: AGS; test: Potentiation of TRAIL-induced cytotoxicity against human AGS cells assessed as reduction in cell viability at 10 to 50 uM measured after 24 hrs by FMCA method; type: functional, cell-based; how it was run: as §2
[27] = tested on: AGS; test: Potentiation of TRAIL-induced cytotoxicity against human AGS cells assessed as reduction in cell viability at 40 to 120 uM measured after 24 hrs by FMCA method; type: functional, cell-based; how it was run: as §2

**Q.** For `C=C[C@]1(C)C=C2C[C@@H](OC(C)=O)[C@H]3C(C)(C)CC[C@H](O)[C@]3(C)[C@@]2(O)CC1`, which Activity [1] is on record?
**A.** Its Activity is “Dose-dependent effect”.

**Q.** What about the Activity [2] of the same molecule?
**A.** The Activity was “Dose-dependent effect”.

**Q.** And the Activity [3]?
**A.** The Activity was “Active”.

**Q.** And the Activity [4]?
**A.** Its Activity is “Active”.

**Q.** And the Activity [5]?
**A.** The Activity was “Non-Toxic”.

**Q.** And the Activity [6]?
**A.** Its Activity is “Active”.

**Q.** What about the Activity [7] of the same molecule?
**A.** The Activity was “Active”.

**Q.** What about the Activity [8] of the same molecule?
**A.** The Activity was “Dose-dependent effect”.

**Q.** What about the Activity [9] of the same molecule?
**A.** Its Activity is 65%.

**Q.** And the Activity [10]?
**A.** Its Activity is 0%.

**Q.** What about the Activity [11] of the same molecule?
**A.** The Activity was “Active”.

**Q.** What about the Activity [12] of the same molecule?
**A.** The Activity was “Active”.

**Q.** And the Activity [13]?
**A.** The Activity was “Dose-dependent effect”.

**Q.** And the Activity [14]?
**A.** Its Activity is “Dose-dependent effect”.

**Q.** What about the Activity [15] of the same molecule?
**A.** Its Activity is 15%.

**Q.** What about the Activity [16] of the same molecule?
**A.** Its Activity is 0%.

**Q.** What about the Activity [17] of the same molecule?
**A.** The Activity was “Dose-dependent effect”.

**Q.** What about the Activity [18] of the same molecule?
**A.** The Activity was 68%.

**Q.** And the Activity [19]?
**A.** The Activity was 75%.

**Q.** And the Activity [20]?
**A.** Its Activity is “Dose-dependent effect”.

**Q.** For `C=C[C@]1(C)C=C2C[C@@H](OC(C)=O)[C@H]3C(C)(C)CCC(=O)[C@]3(C)[C@@]2(O)CC1`, which Activity [21] is on record?
**A.** Its Activity is “Active”.

**Q.** Which Activity [22] does the source give for `C=C[C@@]1(C)CCC2=C([C@H](O)[C@@H](O)[C@H]3C(C)(C)CCC[C@]23C)[C@@H]1OC` here?
**A.** The Activity was “Active”.

**Q.** With `C=C[C@@]1(C)CCC2=C(C[C@@H](O)[C@H]3C(C)(C)CC[C@H](O)[C@]23C)C1=O` as the molecule, how does the Activity [23] read?
**A.** The Activity was “Active”.

**Q.** Which Activity [24] does the source give for `C=C[C@]1(C)C=C2[C@H](O)[C@@H](OC(C)=O)[C@H]3C(C)(C)CC[C@H](O)[C@]3(C)[C@@]2(O)CC1` here?
**A.** Its Activity is “Active”.

**Q.** Which Activity [24] does the source give for `C=C[C@]1(C)C=C2[C@H](O)[C@@H](OC(C)=O)[C@H]3C(C)(C)CCC[C@]3(C)[C@@]2(O)CC1` here?
**A.** The Activity was “Active”.

**Q.** Which Activity [24] does the source give for `C=C[C@@]1(C)C=C2CC[C@H]3C(C)(C)CC[C@H](O)[C@]3(C)[C@H]2[C@H](O)C1` here?
**A.** The Activity was “Active”.

**Q.** With `C=C[C@]1(C)C=C2CC[C@H]3C(C)(C)CC[C@H](O)[C@]3(C)[C@@]2(O)CC1` as the molecule, how does the Activity [25] read?
**A.** Its Activity is “Active”.

**Q.** Which Activity [26] does the source give for `C=C[C@]1(C)C=C2C[C@@H](O)[C@H]3C(C)(C)[C@H](O)C[C@H](O)[C@]3(C)[C@H]2CC1` here?
**A.** The Activity was “Active”.

**Q.** For `C=C[C@]1(C)C=C2[C@H](O)C[C@H]3C(C)(C)CC[C@H](O)[C@]3(C)[C@@]2(O)CC1`, which Activity [22] is on record?
**A.** The Activity was “Active”.

**Q.** With `C=C[C@]1(C)C=C2C[C@@H](O)[C@H]3C(C)(C)CC[C@H](O)[C@]3(C)[C@@]2(O)CC1` as the molecule, how does the Activity [27] read?
**A.** The Activity was “Active”.

**Q.** Which Activity [21] does the source give for `C=C[C@@]1(C)CCC2=C([C@H]1OC)[C@H](OC)[C@@H](O)[C@H]1C(C)(C)CCC[C@]21C` here?
**A.** The Activity was “Active”.

**Q.** With `C=C[C@@]1(C)CCC2=C(C[C@@H](O)[C@H]3C(C)(C)CCC[C@]23C)[C@H]1O` as the molecule, how does the Activity [26] read?
**A.** Its Activity is “Active”.

**Q.** Which Activity [24] does the source give for `C=C[C@]1(C)C=C2[C@@H](O)C[C@H]3C(C)(C)CCC[C@]3(C)[C@@]2(O)[C@H](O)C1` here?
**A.** Its Activity is “Active”.

**Q.** Which Activity [24] does the source give for `C=C[C@@]1(C)CCC2=C([C@H](OC)[C@@H](O)[C@H]3C(C)(C)CCC[C@]23C)[C@@H]1OC` here?
**A.** The Activity was “Active”.

**Q.** With `C=C[C@]1(C)C=C2C[C@@H](O)[C@H]3C(C)(C)CCC(=O)[C@]3(C)[C@@]2(O)CC1` as the molecule, how does the Activity [21] read?
**A.** Its Activity is “Active”.

**Q.** Which Activity [24] does the source give for `C=C[C@]1(C)C=C2CC[C@H]3C(C)(C)C[C@H](O)[C@H](O)[C@]3(C)[C@H]2CC1` here?
**A.** The Activity was “Active”.

**Q.** With `CC1=C[C@@H](O)[C@H](C(C)C)CC1=O` as the molecule, how does the Activity [23] read?
**A.** The Activity was “Active”.
